Reference: ChEMBL document CHEMBL1681672, “Antitumor agents 283. Further elaboration of desmosdumotin C analogs as potent antitumor agents: activation of spindle assembly checkpoint as possible mode of action” (2011)
Active and inactive are the calls of the source. The rule behind the calls is not given here.

Key:
[1] = system: A549; experiment: Antiproliferative activity against human A549 cells after 3 days by sulforhodamine B assay; type: functional; conditions: A549, 72 h, read-out: ED50 (the source's name)
How it was run: (§1)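 Cells were seeded from freshly trypsinized suspensions at 1500–7500 cells/well and dosed from DMSO-diluted stock. After 3 days of culture, attached cells were fixed with cold 50% TCA and stained with 0.4% SRB. Bound dye was solubilized and absorbance read at 562 nm. ED50 is the concentration giving 50% growth reduction versus untreated cells, averaged from at least three independent determinations. Cells were grown in RPMI-1640 with 25 mM HEPES, 10% FBS and kanamycin.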

[2] = system: HCT-8; experiment: Antiproliferative activity against human HCT8 cells after 3 days by sulforhodamine B assay; type: functional; conditions: HCT-8, 72 h, read-out: ED50 (the source's name); how it was run: as §1
[3] = system: MCF7; experiment: Antiproliferative activity against human MCF7 cells after 3 days by sulforhodamine B assay; type: functional; conditions: MCF7, 72 h, read-out: ED50 (the source's name)
[4] = system: PC-3; experiment: Antiproliferative activity against human PC3 cells after 3 days by sulforhodamine B assay; type: functional; conditions: for EC50: PC-3, 72 h, read-out: ED50 (the source's name); how it was run: as §1
[5] = system: HepG2; experiment: Antiproliferative activity against human HepG2 cells after 3 days by sulforhodamine B assay; type: functional; conditions: for EC50: HepG2, 72 h, read-out: ED50 (the source's name); how it was run: as §1
[6] = system: KB; experiment: Antiproliferative activity against human KB cells after 3 days by sulforhodamine B assay; type: functional; conditions: 72 h, read-out: ED50 (the source's name); how it was run: as §1
[7] = Antiproliferative activity against human KBVIN cells expressing P-glycoprotein after 3 days by sulforhodamine B assay; type: functional; conditions: 72 h, read-out: ED50 (the source's name); how it was run: as §1
[8] = Antiproliferative activity against human CL1-5 cells; type: functional; conditions: read-out: ED50 (the source's name)
[9] = system: 1A9; experiment: Antiproliferative activity against human 1A9 cells after 3 days by sulforhodamine B assay; type: functional; conditions: 1A9, 72 h, read-out: ED50 (the source's name); how it was run: as §1
[10] = Effect on MAD1 mRNA expression in human CL1-5 cells at 0.05 ug/ml after 24 hrs by RT-PCR relative to DMSO control; type: functional
[11] = Effect on MAD2 mRNA expression in human CL1-5 cells at 0.05 ug/ml after 24 hrs by RT-PCR relative to DMSO control; type: functional
[12] = Effect on securin mRNA expression in human CL1-5 cells at 0.05 ug/ml after 24 hrs by RT-PCR relative to DMSO control; type: functional
[13] = Effect on separase mRNA expression in human CL1-5 cells at 0.05 ug/ml after 24 hrs by RT-PCR relative to DMSO control; type: functional
[14] = Effect on dynein1 mRNA expression in human CL1-5 cells at 0.05 ug/ml after 24 hrs by RT-PCR relative to DMSO control; type: functional
[15] = Effect on dynactin mRNA expression in human CL1-5 cells at 0.05 ug/ml after 24 hrs by RT-PCR relative to DMSO control; type: functional
[16] = Effect on KNSL1 mRNA expression in human CL1-5 cells at 0.05 ug/ml after 24 hrs by RT-PCR relative to DMSO control; type: functional
[17] = Upregulation of MAD2L1 transcript in human CL1-5 cells at 0.05 ug/ml after 24 hrs by semi-quantitative RT-PCR; type: functional, cell-based
How it was run: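 CL1-5 cells were seeded at 2.5×10^5 per 60 mm dish and grown 48 h in RPMI with 10% FBS at 37 °C in 5% CO2. Cells then received DMSO or 0.05 μg/mL compound for 24 h. Total RNA was extracted with TRIzol and MAD2L1 was amplified by RT-PCR, with Gβ-like as the control transcript, and bands were compared on gel.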

[18] = Effect on cyclinB mRNA expression in human CL1-5 cells at 0.05 ug/ml after 24 hrs by RT-PCR relative to DMSO control; type: functional
[19] = Effect on CDK1 mRNA expression in human CL1-5 cells at 0.05 ug/ml after 24 hrs by Affymetrix GeneChip microarray relative to DMSO control
[20] = Effect on NEK2A mRNA expression in human CL1-5 cells at 0.05 ug/ml after 24 hrs by Affymetrix GeneChip microarray relative to DMSO control
[21] = Effect on Aurora A mRNA expression in human CL1-5 cells at 0.05 ug/ml after 24 hrs by Affymetrix GeneChip microarray relative to DMSO control
[22] = Effect on Aurora B mRNA expression in human CL1-5 cells at 0.05 ug/ml after 24 hrs by Affymetrix GeneChip microarray relative to DMSO control

EC50 [1]	EC50 [2]	EC50 [3]	EC50 [4]	EC50 [5]	EC50 [6]	Compound	EC50 [7]	EC50 [9]	other results
8.2 µM	7.8 µM	5.1 µM	9.6 µM	7.3 µM	6.4 µM	CCCOC1=C(CCC)C(=O)/C(=C(O)/C=C/c2ccc(I)cc2)C(=O)C1(CCC)CCC	6.2 µM		
2 µM	2.6 µM		4.7 µM		1.8 µM	CCCC1=C(OC)C(CCC)(CCC)C(=O)/C(=C(O)\C=C\c2ccc(Br)cc2)C1=O	1.8 µM	1.9 µM	EC50 [8]: 0.11 µM; fold change (FC) [10]: 2; fold change (FC) [11]: 2; fold change (FC) [12]: 2; fold change (FC) [13]: 2; fold change (FC) [14]: 2; fold change (FC) [15]: 2; fold change (FC) [16]: 2; Activity [17]: Active; fold change (FC) [18]: 2; fold change (FC) [19]: 2; fold change (FC) [20]: 2; fold change (FC) [21]: 2; fold change (FC) [22]: 2
6.4 µM	7.8 µM	4.4 µM	13 µM	23.9 µM	7 µM	CCCCC1=C(OC)C(CCCC)(CCCC)C(=O)/C(=C(O)\C=C\c2ccccc2)C1=O	8.6 µM	5.9 µM	
11.3 µM	15.3 µM	9.1 µM	17 µM	15.5 µM	10.6 µM	CCCC1=C(OCCC(C)C)C(CCC)(CCC)C(=O)/C(=C(O)\C=C\c2ccccc2)C1=O	19.2 µM		
0.00256 µM	> 0.1 µM	> 0.1 µM	0.00887 µM	> 0.1 µM	0.00287 µM	CC(=O)O[C@H]1C(=O)[C@@]2(C)[C@H]([C@H](OC(=O)c3ccccc3)[C@]3(O)C[C@H](OC(=O)[C@H](O)[C@@H](NC(=O)c4ccccc4)c4ccccc4)C(C)=C1C3(C)C)[C@]1(OC(C)=O)CO[C@@H]1C[C@@H]2O [PACLITAXEL]	> 0.1 µM	0.00209 µM	
10.3 µM	13.7 µM	8.2 µM	12.2 µM	11.2 µM	13.3 µM	COC1=C(CC=C(C)C)C(=O)/C(=C(O)/C=C/c2ccccc2)C(=O)C1(CC=C(C)C)CC=C(C)C [3,3,5-TRIPRENYLDESMOSDUMOTIN C]	8.9 µM		
4.6 µM	5.6 µM	2.6 µM	12.5 µM	11.2 µM	6.4 µM	CCCC1=C(OCC)C(CCC)(CCC)C(=O)/C(=C(O)\C=C\c2ccccc2)C1=O	3.5 µM	4.3 µM	
18.4 µM	13 µM	25.2 µM			17.5 µM	COC1=C(CCC(C)C)C(=O)/C(=C(O)/C=C/c2ccccc2)C(=O)C1(CCC(C)C)CCC(C)C	20.3 µM	16.3 µM	ED50 [4]: inactive; ED50 [5]: inactive
4.4 µM	7.5 µM	3.7 µM	12.4 µM	14.5 µM	7.9 µM	COC1=C(CC(C)C)C(=O)/C(=C(O)/C=C/c2ccccc2)C(=O)C1(CC(C)C)CC(C)C	8.2 µM	8 µM	
1.4 µM	1.1 µM	1.8 µM	2.8 µM	2.4 µM	1.5 µM	CCCC1=C(OC)C(CCC)(CCC)C(=O)/C(=C(O)\C=C\c2ccc(I)cc2)C1=O	1.4 µM	1.8 µM	
3.6 µM	3.5 µM		8.2 µM		4.6 µM	CCCC1=C(OC)C(CCC)(CCC)C(=O)/C(=C(O)\C=C\c2ccccc2)C1=O	3.4 µM	3.7 µM	
11.2 µM	11.8 µM		35.6 µM		12.8 µM	COC1=C(C)C(O)=C(C(=O)/C=C/c2ccccc2)C(=O)C1(C)C [DESMOSDUMOTIN C]	9.6 µM	11.2 µM	
1.9 µM	2.6 µM	1.6 µM	8.6 µM	8.3 µM	2.7 µM	CCCOC1=C(CCC)C(=O)/C(=C(O)/C=C/c2ccccc2)C(=O)C1(CCC)CCC	2.4 µM	2 µM	
0.0048 µM	0.0242 µM	0.0121 µM	0.0121 µM	0.0029 µM	0.0024 µM	CC[C@]1(O)C[C@H]2CN(CCc3c([nH]c4ccccc34)[C@@](C(=O)OC)(c3cc4c(cc3OC)N(C=O)[C@H]3[C@@](O)(C(=O)OC)[C@H](OC(C)=O)[C@]5(CC)C=CCN6CC[C@]43[C@@H]65)C2)C1 [VINCRISTINE]	> 0.1 µM		
7.1 µM	8.7 µM	5.3 µM	9.6 µM	8 µM	8 µM	CCCCOC1=C(CCC)C(=O)/C(=C(O)/C=C/c2ccccc2)C(=O)C1(CCC)CCC	8.9 µM		
1.7 µM	8 µM	4.4 µM	12.2 µM	13.4 µM	4.8 µM	CCCC1=C(OCC(C)C)C(CCC)(CCC)C(=O)/C(=C(O)\C=C\c2ccccc2)C1=O	4.1 µM	6.9 µM	
7.1 µM	6.7 µM	5.8 µM	8.4 µM	6.4 µM	8.2 µM	CCCC1(CC=C(C)C)C(=O)C(C(=O)/C=C/c2ccccc2)=C(O)C(CCC)(CCC)C1=O (stereo not drawn)	7.3 µM		
